Data taken from article PMC4198695 (Neoplasia (New York, N.Y.), 2014).

Legend:
[1] = tested on: U87 glioblastoma cells; test: MTT toxicity assay, U87; assay type: cell-based; settings: Homo sapiens, 168 h, read-out: IC50 (MTT assay), U87, 7 days incubation
How it was run: (§1)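 U87 (2.5 × 10^3) or U251 (5 × 10^3) cells per well were incubated 24 h at 37 °C. Medium was then replaced with test compound at 100, 33, 10, 3.3, 1, 0.3, 0.1 and 0.03 μM, in triplicate, for 7 days at 37 °C. Cells received 10% MTT in medium for 4 h, then solubilization solution. Absorbance was read at 570 nm with 690 nm background, and percent survival calculated versus control wells.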

[2] = tested on: U251 glioblastoma cells; test: MTT toxicity assay, U251; assay type: cell-based; settings: Homo sapiens, U-251, 168 h, read-out: IC50 (MTT assay), U251, 7 days incubation
How it was run: as §1

[3] = tested on: U87 cells; test: Clonogenic proliferation assay, U87; assay type: cell-based, human; settings: U87, 10 μM for 24 h, then 14 days drug-free
How it was run: (§2)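 Cells were seeded in 6-well plates in 6 replicates: U87 at 5 × 10^2 cells/well, U251 at 1 × 10^3 cells/well. After 24 h at 37 °C they were exposed to 10 μM test compound or drug-free medium for 24 h. Cells were then PBS-washed and grown 14 days drug-free, stained with 0.5% crystal violet for 30 min, and colonies counted. Survival was normalized to drug-free control.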

[4] = tested on: U251 cells; test: Clonogenic proliferation assay, U251; assay type: cell-based, human; settings: U251, 10 μM for 24 h, then 14 days drug-free
How it was run: as §2

[5] = humans, twice daily; cited from earlier work

With `O=C(c1cc(Cc2n[nH]c(=O)c3ccccc23)ccc1F)N1CCN(C(=O)C2CC2)CC1` [Olaparib, 4-[3-(4-cyclopropanecarbonylpiperazine-1-carbonyl)-4-fluorobenzyl]-2H-phthalazin-1-one] the IC50 [1] was 23.8 ± 1.3 µM, the IC50 [2] was 5.5 ± 1.2 µM and the “decrease in number of surviving colonies” value [3] was 20-30%. For the same molecule, the “cell survival rate normalized to control” value [4] was 46.9% and the maximum tolerated dose [5] was 400 mg.
